As usually defined, the inhibition is the drop in the measured response relative to a control, in per cent.

The values that follow come from ChEMBL document CHEMBL5653631, “A Potent and Selective ULK1 Inhibitor Suppresses Autophagy and Sensitizes Cancer Cells to Nutrient Stress” (iScience, 2018).

Experiment [1] deals with Serine/threonine-protein kinase PAK 6 (Homo sapiens) (UniProt Q9NQU5). Description: Inhibition of human recombinant PAK6 at 15 nM in presence of ATP by radiometric assay relative to control.
The target of experiment [2] is Proto-oncogene tyrosine-protein kinase ROS (Homo sapiens) (UniProt P08922). Description: Inhibition of human recombinant ROS at 15 nM in presence of ATP by radiometric assay relative to control.
Experiment [3] deals with T1, Dual specificity tyrosine-phosphorylation-regulated kinase 3 (Homo sapiens) (UniProt O43781).
T1 sequence (whole entry): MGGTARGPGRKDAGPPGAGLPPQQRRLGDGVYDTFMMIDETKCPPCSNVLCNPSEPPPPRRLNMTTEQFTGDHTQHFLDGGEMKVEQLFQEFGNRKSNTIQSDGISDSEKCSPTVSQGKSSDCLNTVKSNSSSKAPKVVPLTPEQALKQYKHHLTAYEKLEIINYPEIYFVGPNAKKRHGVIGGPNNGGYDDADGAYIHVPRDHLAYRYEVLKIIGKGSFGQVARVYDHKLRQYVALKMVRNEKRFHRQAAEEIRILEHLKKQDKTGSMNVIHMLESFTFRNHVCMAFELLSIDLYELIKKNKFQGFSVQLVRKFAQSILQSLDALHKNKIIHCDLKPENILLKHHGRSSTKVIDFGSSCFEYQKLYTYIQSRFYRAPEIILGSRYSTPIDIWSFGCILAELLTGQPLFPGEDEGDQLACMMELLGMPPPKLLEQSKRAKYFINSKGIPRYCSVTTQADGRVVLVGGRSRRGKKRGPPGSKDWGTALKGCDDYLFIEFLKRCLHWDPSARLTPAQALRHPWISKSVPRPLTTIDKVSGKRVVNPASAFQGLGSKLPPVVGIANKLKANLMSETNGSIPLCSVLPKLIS
Description: Inhibition of human recombinant DYRK3 at 15 nM related to control ULK1.

In experiment [4] the target is T2, cAMP-dependent protein kinase catalytic subunit PRKX (Homo sapiens) (UniProt P51817).
T2 sequence (whole entry): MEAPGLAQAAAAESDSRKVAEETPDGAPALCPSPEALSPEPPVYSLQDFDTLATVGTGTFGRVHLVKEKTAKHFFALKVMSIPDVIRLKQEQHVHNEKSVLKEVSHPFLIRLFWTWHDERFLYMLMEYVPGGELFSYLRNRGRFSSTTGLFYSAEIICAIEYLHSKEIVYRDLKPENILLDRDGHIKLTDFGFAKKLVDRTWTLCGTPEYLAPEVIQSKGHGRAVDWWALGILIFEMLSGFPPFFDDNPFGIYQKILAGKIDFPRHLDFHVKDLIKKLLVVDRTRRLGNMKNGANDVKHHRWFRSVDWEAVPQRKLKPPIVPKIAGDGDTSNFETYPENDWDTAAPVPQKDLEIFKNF
Description: Inhibition of human recombinant PRKX at 15 nM related to control ULK1.

Experiment [5] concerns the target Ribosomal protein S6 kinase alpha-1 (Homo sapiens) (UniProt Q15418). Description: Inhibition of human recombinant RSK1 at 15 nM related to control ULK1.
The target in experiment [6] is Calcium/calmodulin-dependent protein kinase type II subunit delta (Homo sapiens) (UniProt Q13557). Description: Inhibition of human recombinant CaMK2d at 40 nM related to control ULK1.
Experiment [7] addresses Casein kinase I isoform gamma-2 (Homo sapiens) (UniProt P78368). Description: Inhibition of human recombinant CK1g2 at 40 nM related to control ULK1.
Experiment [8] has as its target Dual specificity tyrosine-phosphorylation-regulated kinase 1A (Homo sapiens) (UniProt Q13627). Description: Inhibition of human recombinant DYRK1A at 40 nM related to control ULK1.
Experiment [9] deals with Hepatocyte growth factor receptor MET (Homo sapiens) (UniProt P08581). Description: Inhibition of human recombinant MET at 40 nM in presence of ATP by radiometric assay relative to control.
The target of experiment [10] is T3, G protein-coupled receptor kinase 3 (Homo sapiens) (UniProt P35626).
T3 sequence (whole entry): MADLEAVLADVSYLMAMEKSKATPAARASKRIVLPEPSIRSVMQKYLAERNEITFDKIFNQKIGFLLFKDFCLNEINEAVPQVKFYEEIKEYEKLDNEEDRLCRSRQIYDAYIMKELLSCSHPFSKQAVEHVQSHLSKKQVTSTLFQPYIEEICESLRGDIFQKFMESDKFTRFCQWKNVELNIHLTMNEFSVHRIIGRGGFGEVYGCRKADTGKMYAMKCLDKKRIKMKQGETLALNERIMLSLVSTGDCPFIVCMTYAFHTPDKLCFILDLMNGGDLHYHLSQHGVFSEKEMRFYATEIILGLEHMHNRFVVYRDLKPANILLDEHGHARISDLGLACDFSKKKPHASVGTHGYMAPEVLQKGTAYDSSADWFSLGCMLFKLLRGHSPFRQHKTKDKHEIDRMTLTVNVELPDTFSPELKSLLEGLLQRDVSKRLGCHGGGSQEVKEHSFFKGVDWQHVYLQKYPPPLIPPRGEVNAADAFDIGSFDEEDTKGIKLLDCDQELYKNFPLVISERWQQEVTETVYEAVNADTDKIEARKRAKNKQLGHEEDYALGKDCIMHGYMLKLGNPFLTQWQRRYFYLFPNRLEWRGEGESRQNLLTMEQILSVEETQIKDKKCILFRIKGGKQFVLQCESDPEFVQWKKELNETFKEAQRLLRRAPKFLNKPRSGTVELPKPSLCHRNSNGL
Description: Inhibition of human recombinant BARK2 at 500 nM in presence of ATP by radiometric assay relative to control. Put shortly: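 Part of a radiometric in vitro activity panel of 327 recombinant human kinases. Each kinase was tested in duplicate at one inhibitor concentration. Activity remaining was expressed as a percentage of the vehicle control, and percent inhibition was taken as 100 minus that value.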

Experiment [11] has as its target T4, Serine/threonine-protein kinase STK11 (Homo sapiens) (UniProt Q15831).
T4 sequence (whole entry): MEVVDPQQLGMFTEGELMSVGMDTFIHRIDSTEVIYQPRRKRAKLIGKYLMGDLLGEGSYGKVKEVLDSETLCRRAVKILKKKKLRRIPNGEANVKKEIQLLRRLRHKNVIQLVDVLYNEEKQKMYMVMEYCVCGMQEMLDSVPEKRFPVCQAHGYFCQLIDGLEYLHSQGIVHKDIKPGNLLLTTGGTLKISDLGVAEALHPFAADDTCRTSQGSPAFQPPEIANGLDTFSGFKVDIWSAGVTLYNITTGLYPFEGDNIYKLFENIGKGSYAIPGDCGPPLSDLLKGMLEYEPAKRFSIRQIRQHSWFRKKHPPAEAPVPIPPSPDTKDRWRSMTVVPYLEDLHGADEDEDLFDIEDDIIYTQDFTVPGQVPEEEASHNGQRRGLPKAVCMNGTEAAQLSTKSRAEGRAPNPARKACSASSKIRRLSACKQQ
Description: Inhibition of human recombinant LKB1 at 500 nM related to control ULK1.

The target of experiment [12] is Serine/threonine-protein kinase VRK2 (Homo sapiens) (UniProt Q86Y07). Description: Inhibition of human recombinant VRK2 at 500 nM related to control ULK1.
Serine/threonine-protein kinase VRK2 (Homo sapiens), sequence (Q86Y07 whole entry): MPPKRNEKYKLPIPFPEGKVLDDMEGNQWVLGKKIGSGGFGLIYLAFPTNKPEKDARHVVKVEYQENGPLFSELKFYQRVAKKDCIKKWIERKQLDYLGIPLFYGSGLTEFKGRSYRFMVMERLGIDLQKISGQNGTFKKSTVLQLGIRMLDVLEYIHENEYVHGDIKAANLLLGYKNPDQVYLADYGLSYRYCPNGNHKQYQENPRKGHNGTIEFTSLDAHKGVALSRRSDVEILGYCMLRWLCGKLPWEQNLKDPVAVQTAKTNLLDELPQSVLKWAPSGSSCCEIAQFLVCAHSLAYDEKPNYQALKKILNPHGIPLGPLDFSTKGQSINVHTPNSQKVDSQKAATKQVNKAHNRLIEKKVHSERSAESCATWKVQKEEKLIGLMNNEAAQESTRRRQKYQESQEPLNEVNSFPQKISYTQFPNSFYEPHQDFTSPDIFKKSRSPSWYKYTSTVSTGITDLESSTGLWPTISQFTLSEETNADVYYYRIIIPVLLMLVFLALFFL

Casein kinase I isoform gamma-2 (Homo sapiens), sequence (P78368 whole entry, looked up, canonical isoform): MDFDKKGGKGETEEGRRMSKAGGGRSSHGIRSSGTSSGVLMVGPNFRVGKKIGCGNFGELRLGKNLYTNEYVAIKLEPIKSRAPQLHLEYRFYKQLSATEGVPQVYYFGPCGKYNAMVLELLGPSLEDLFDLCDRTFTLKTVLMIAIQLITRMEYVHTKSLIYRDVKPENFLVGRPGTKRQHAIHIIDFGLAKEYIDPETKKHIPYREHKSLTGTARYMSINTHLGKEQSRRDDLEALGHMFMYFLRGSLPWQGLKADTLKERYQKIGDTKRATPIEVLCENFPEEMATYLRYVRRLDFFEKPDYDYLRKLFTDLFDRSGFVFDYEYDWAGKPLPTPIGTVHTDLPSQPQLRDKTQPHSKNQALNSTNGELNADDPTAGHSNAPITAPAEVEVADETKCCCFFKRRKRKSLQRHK
Hepatocyte growth factor receptor MET (Homo sapiens), sequence (P08581 whole entry, looked up): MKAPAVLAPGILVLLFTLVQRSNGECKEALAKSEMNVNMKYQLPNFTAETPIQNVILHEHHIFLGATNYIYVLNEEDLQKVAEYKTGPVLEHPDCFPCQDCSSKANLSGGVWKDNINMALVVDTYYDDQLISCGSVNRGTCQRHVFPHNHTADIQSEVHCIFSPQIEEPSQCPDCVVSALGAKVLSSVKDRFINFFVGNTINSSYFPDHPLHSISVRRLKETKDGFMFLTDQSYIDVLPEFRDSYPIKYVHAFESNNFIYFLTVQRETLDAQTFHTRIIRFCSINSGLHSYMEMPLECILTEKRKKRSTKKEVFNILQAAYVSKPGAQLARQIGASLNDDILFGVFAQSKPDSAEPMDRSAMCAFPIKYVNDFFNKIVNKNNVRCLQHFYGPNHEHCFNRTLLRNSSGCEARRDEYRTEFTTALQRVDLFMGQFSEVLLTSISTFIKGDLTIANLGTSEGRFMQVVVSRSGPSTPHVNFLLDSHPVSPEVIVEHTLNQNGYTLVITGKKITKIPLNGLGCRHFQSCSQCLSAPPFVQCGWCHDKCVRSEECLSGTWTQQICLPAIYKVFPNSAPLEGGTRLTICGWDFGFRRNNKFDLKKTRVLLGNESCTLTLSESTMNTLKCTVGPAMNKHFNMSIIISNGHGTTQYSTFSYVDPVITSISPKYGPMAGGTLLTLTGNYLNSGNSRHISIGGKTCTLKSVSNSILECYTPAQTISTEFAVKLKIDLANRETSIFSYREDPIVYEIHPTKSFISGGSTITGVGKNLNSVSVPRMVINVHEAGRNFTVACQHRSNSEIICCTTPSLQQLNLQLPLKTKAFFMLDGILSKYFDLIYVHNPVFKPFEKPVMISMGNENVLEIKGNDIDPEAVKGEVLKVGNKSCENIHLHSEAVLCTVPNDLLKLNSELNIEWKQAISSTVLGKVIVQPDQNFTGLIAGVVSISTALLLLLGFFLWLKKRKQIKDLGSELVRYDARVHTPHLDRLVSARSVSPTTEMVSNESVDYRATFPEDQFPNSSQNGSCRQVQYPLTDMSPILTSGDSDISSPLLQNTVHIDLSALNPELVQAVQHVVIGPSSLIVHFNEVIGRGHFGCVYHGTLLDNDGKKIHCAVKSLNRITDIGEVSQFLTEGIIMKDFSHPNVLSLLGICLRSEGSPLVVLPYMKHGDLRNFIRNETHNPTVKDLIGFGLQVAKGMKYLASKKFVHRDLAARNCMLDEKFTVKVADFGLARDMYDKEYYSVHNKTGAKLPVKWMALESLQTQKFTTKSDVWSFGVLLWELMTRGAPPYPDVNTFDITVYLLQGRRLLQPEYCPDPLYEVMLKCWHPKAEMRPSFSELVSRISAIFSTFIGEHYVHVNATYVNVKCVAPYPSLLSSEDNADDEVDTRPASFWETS
Ribosomal protein S6 kinase alpha-1 (Homo sapiens), sequence (Q15418 whole entry): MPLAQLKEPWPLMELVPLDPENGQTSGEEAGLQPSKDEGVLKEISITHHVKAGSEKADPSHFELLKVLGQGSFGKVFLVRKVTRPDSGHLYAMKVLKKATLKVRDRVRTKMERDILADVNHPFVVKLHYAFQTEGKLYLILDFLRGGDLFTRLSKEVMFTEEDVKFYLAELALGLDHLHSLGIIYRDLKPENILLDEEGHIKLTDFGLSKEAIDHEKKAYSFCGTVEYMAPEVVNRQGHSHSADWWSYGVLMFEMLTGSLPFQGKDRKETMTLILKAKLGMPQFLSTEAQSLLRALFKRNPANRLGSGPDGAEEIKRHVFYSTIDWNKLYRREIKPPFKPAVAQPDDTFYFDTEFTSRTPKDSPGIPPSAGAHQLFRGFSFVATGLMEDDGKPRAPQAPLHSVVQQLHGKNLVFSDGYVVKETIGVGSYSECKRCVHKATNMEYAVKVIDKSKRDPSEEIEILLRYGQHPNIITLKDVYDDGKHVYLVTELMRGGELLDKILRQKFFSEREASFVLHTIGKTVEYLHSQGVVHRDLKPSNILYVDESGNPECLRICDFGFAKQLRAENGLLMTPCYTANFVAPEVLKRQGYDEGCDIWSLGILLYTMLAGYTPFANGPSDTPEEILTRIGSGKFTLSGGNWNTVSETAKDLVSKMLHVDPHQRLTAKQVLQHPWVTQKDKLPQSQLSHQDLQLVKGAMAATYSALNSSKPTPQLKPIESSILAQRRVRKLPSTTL
Calcium/calmodulin-dependent protein kinase type II subunit delta (Homo sapiens), sequence (Q13557 whole entry, canonical isoform): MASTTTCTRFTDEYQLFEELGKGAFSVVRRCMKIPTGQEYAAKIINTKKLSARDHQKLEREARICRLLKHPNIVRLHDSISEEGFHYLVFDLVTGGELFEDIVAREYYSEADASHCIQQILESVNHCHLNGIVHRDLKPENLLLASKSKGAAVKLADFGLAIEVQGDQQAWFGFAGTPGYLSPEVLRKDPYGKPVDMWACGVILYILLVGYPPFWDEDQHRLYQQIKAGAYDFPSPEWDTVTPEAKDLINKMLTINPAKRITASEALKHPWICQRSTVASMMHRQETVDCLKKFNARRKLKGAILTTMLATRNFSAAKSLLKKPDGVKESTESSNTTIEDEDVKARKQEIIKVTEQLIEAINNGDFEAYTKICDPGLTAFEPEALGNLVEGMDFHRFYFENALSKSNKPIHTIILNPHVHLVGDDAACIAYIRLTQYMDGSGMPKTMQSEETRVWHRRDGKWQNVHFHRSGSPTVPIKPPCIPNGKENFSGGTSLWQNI
Serine/threonine-protein kinase PAK 6 (Homo sapiens), sequence (Q9NQU5 whole entry, looked up): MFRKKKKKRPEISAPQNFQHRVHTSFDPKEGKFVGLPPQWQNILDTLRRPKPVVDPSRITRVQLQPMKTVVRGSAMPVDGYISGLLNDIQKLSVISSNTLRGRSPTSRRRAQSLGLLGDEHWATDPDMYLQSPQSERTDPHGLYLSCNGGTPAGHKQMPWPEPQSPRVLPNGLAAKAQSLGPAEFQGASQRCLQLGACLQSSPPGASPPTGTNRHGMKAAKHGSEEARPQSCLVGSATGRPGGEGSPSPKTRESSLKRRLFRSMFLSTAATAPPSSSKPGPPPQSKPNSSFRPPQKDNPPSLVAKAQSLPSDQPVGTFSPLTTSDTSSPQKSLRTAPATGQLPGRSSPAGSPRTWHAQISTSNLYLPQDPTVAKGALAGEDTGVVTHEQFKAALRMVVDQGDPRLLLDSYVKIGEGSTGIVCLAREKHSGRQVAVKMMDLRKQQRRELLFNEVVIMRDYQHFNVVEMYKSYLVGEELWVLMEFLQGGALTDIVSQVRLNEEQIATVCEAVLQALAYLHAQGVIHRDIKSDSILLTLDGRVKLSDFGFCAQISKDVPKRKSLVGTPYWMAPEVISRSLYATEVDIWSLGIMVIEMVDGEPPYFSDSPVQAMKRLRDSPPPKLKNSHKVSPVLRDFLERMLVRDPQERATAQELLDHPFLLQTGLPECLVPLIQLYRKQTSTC

As for `CC(C)[C@H](NC(=O)c1cc(-c2cnn3cc(-c4ccc(OCCN5CCCCC5)cc4)cnc23)cs1)C(F)(F)F`, the inhibition in experiment [1] and in experiment [2] was 0% each time. The fold change (FC) in experiment [3] was found to be 0.26; in experiment [4], 0.18; in experiment [5], 0.26.
Turning to `O=C(N[C@@H](C1CC1)C(F)(F)F)c1cc(-c2cnn3cc(-c4ccc(F)cc4)cnc23)cs1`, the fold change (FC) in experiment [6] was 0.01; in experiment [7] it was 0.07; in experiment [8], 0.59. Besides, in [9], the inhibition is 16%.
As for `CNC(=O)c1ccccc1Oc1nc(Nc2cc(OC)c(OC)c(OC)c2)ncc1Br`, the inhibition in [10] was determined as 7%. The results for the fold change (FC) in [11] and in [12] were 0.16 and 0.31, respectively.
